The source made the active and inactive calls. The calls are words filed in the database; no cut-off is given here.
Assays:
[1] = test system: HUVEC; assay: Selectivity of IC50 for VEGF-induced proliferation over IC50 for bFGF-induced proliferation of HUVEC; assay type: functional, Homo sapiens
Procedure, shortened: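 HUVECs were seeded at 3000 cells/well in DMEM/10% FBS with pen/strep and cultured for 22 h. They were preincubated 2 h with serially diluted compound, then stimulated with 50 ng/mL VEGF or 20 ng/mL bFGF for 72 h at 37 °C, 5% CO2. Cells were washed, frozen at -70 °C and stained with CyQuant. IC50s came from a four-parameter logistic fit, averaged over ≥2 experiments; the VEGF IC50 was compared against the bFGF IC50.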

[2] = Intrinsic clearance in rat liver microsomes at 1 uM; assay type: ADME, Microsome; conditions: read-out: Stability
Procedure, shortened: (§1)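 Human or rat liver microsomes (0.25 mg protein/mL) with 1 mM NADPH, 2 mM MgCl2 in 50 mM potassium phosphate pH 7.4 at 37 °C; compound 1 µM final. Sampled 0–40 min into acetonitrile, LC-MS/MS; ln % remaining vs time slope gives T1/2; CLint = (0.693/T1/2)/0.25 mg/mL.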

[3] = Intrinsic clearance in human liver microsomes at 1 uM; assay type: ADME, Microsome; conditions: read-out: Stability; procedure, shortened: as §1
[4] = Clearance in Sprague-Dawley rat at 0.5 mg/kg, iv; assay type: ADME, organism-based; parameters: dose 0.5 mg/kg, route intravenous; conditions: in vivo
Procedure, shortened: (§2)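 Male Sprague–Dawley rats dosed iv via femoral vein as DMSO solution (1 or 0.5 mg/kg) or po by gavage as OraPlus suspension (pH 2.0–2.2 with methanesulfonic acid; 10 or 2 mg/kg). Serial jugular blood over 12–24 h; plasma acetonitrile precipitation, LC-MS/MS (MRM) with internal standard; noncompartmental parameters.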

[5] = Volume of distribution at steady state in Sprague-Dawley rat at 0.5 mg/kg, iv; assay type: ADME, organism-based; parameters: dose 0.5 mg/kg, route intravenous; conditions: in vivo, read-out: Vdss
Procedure, shortened: (§3)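 Male Sprague–Dawley rats dosed iv at 0.5 mg/kg as DMSO solution or po at 2 mg/kg as suspension in 100% OraPlus. Serial jugular blood, plasma LC-MS/MS quantitation, noncompartmental analysis.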

[6] = Half life in Sprague-Dawley rat at 0.5 mg/kg, iv; assay type: ADME, organism-based; parameters: dose 0.5 mg/kg, route intravenous; conditions: in vivo; procedure, shortened: as §2
[7] = AUC (0 to infinity) in Sprague-Dawley rat at 2 mg/kg, po; assay type: ADME, organism-based; parameters: time infinity, dose 2 mg/kg, route oral; conditions: plasma; procedure, shortened: as §2
[8] = Cmax in Sprague-Dawley rat at 2 mg/kg, po; assay type: ADME, organism-based; parameters: dose 2 mg/kg, route oral; conditions: in vivo; procedure, shortened: as §2
[9] = Tmax in Sprague-Dawley rat at 2 mg/kg, po; assay type: ADME, organism-based; parameters: dose 2 mg/kg, route oral; conditions: in vivo; procedure, shortened: as §3
[10] = Oral bioavailability in Sprague-Dawley rat at 2 mg/kg; assay type: ADME, organism-based; conditions: in vivo; procedure, shortened: as §3
[11] = biological target: Angiopoietin-1 receptor (Homo sapiens, UniProt Q02763); assay: Inhibition of Tie2
[12] = biological target: Hepatocyte growth factor receptor (Homo sapiens, UniProt P08581); assay: Inhibition of c-Met
[13] = biological target: T1, Aurora kinase A (Homo sapiens, UniProt O14965); assay: Inhibition of Aurora A
T1 sequence (O14965 whole entry): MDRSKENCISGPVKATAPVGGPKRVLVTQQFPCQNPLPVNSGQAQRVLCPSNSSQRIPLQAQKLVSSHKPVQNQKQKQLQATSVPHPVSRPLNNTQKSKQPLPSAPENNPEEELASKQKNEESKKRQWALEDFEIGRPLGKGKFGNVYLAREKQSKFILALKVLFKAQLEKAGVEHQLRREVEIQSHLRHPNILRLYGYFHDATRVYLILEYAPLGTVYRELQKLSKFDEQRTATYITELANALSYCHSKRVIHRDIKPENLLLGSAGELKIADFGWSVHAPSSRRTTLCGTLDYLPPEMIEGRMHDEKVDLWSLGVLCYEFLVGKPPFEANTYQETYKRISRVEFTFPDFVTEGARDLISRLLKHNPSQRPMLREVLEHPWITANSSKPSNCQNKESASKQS

[14] = biological target: Aurora kinase B (Homo sapiens, UniProt Q96GD4); assay: Inhibition of Aurora B
[15] = test system: HUVEC; assay: Inhibition of VEGF-induced proliferation of HUVEC; assay type: functional, cell-based; conditions: Homo sapiens
[16] = biological target: Vascular endothelial growth factor receptor 2 (Homo sapiens, UniProt P35968)
[17] = Clearance in Sprague-Dawley rat at 1 mg/kg, iv; assay type: ADME, organism-based; parameters: dose 1 mg/kg, route intravenous; conditions: in vivo; procedure, shortened: as §2
[18] = test system: Liver microsomes; assay: Metabolic stability assessed as covalent binding in absence of NADPH in rat liver microsomes at 10 uM after 1 hr; assay type: ADME, Microsome
Procedure, shortened: (§4)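 14C-labelled compound at 10 µM with human or rat liver microsomes (1 mg/mL) in 0.1 M potassium phosphate pH 7.4, with or without 1 mM NADPH and 1 mM glutathione, 60 min; quenched with ice-cold acetonitrile. Pellet washed with 80% methanol and ethanol/ether, solubilized, protein by BCA, radioactivity by scintillation counting.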

[19] = test system: Liver microsomes; assay: Metabolic stability assessed as covalent binding in presence of NADPH and GSH in rat liver microsomes at 10 uM after 1 hr; assay type: ADME, Microsome; procedure, shortened: as §4
[20] = Volume of distribution at steady state in Sprague-Dawley rat at 1 mg/kg, iv; assay type: ADME, organism-based; parameters: dose 1 mg/kg, route intravenous; conditions: in vivo, read-out: Vdss
Procedure, shortened: (§5)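 Male Sprague–Dawley rats given 1 mg/kg iv via femoral vein as DMSO solution or 10 mg/kg by oral gavage as OraPlus suspension, pH adjusted to 2.0–2.2 with methanesulfonic acid. Serial jugular blood over 12–24 h; plasma protein-precipitated with acetonitrile, quantified by LC-MS/MS (MRM) with internal standard; noncompartmental parameters.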

[21] = Half life in Sprague-Dawley rat at 1 mg/kg, iv; assay type: ADME, organism-based; parameters: dose 1 mg/kg, route intravenous; conditions: in vivo; procedure, shortened: as §2
[22] = AUC (0 to infinity) in Sprague-Dawley rat at 10 mg/kg, po; assay type: ADME, organism-based; parameters: dose 10 mg/kg, route oral, time infinity; conditions: plasma; procedure, shortened: as §2
[23] = Cmax in Sprague-Dawley rat at 10 mg/kg, po; assay type: ADME, organism-based; parameters: dose 10 mg/kg, route oral; conditions: in vivo; procedure, shortened: as §2
[24] = Tmax in Sprague-Dawley rat at 10 mg/kg, po; assay type: ADME, organism-based; parameters: dose 10 mg/kg, route oral; conditions: in vivo; procedure, shortened: as §5
[25] = Oral bioavailability in Sprague-Dawley rat at 10 mg/kg; assay type: ADME, organism-based; conditions: in vivo; procedure, shortened: as §5
[26] = Aqueous solubility in 0.01 N Hcl; assay type: physicochemical
[27] = biological target: Vascular endothelial growth factor receptor 1 (Homo sapiens, UniProt P17948); assay: Inhibition of human VEGFR1
[28] = biological target: Vascular endothelial growth factor receptor 3 (Homo sapiens) (UniProt P35916); assay: Inhibition of human VEGFR3
[29] = biological target: Platelet-derived growth factor receptor alpha (Homo sapiens) (UniProt P16234); assay: Inhibition of PDGFRalpha
[30] = biological target: Mast/stem cell growth factor receptor Kit (Homo sapiens) (UniProt P10721); assay: Inhibition of c-Kit
[31] = biological target: Macrophage colony-stimulating factor 1 receptor (Homo sapiens) (UniProt P07333); assay: Inhibition of c-fms
[32] = biological target: Receptor-type tyrosine-protein kinase FLT3 (Homo sapiens) (UniProt P36888); assay: Inhibition of Flt3
[33] = biological target: Tyrosine-protein kinase Fgr (Homo sapiens, UniProt P09769); assay: Inhibition of FGR
[34] = biological target: Tyrosine-protein kinase Lyn (Homo sapiens, UniProt P07948); assay: Inhibition of Lyn
[35] = test system: Mus musculus; assay: Inhibition of VEGF-induced vascular permeability in HEK293 cells expressing mouse recombinant VEGF implanted in CD1 nu/nu mouse assessed as Matrigel plug at 10 mg/kg, po after 6 hrs; assay type: functional, organism-based; parameters: dose 10 mg/kg
Procedure, shortened: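 HEK293 cells expressing murine VEGF (or vector) suspended in Matrigel, injected sc ventrally into CD-1 nu/nu mice. At 24 h, single oral gavage dose as OraPlus suspension; 6 h later Evans blue quantified in 1 cm2 skin over plug; plasma level taken at 6 h; n = 5/group.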

[36] = test system: Rattus norvegicus; assay: Inhibition of VEGF-induced angiogenesis in VEGF-soaked disk implanted in Sprague-Dawley rat cornea assessed as number of blood vessels intersecting the midpoint between disk and limbus after 7 days; assay type: functional; conditions: 168 h
[37] = AUC in VEGF-soaked disk implanted in Sprague-Dawley rat; assay type: ADME, organism-based; conditions: plasma
[38] = Cmax in VEGF-soaked disk implanted in Sprague-Dawley rat; assay type: ADME, organism-based; conditions: in vivo
[39] = test system: Liver microsomes; assay: Metabolic stability assessed as covalent binding in presence of NADPH in human liver microsomes at 10 uM after 1 hr; assay type: ADME, Microsome; procedure, shortened: as §4
[40] = test system: Liver microsomes; assay: Metabolic stability assessed as covalent binding in absence of NADPH in human liver microsomes at 10 uM after 1 hr; assay type: ADME, Microsome; procedure, shortened: as §4
[41] = test system: Liver microsomes; assay: Metabolic stability assessed as covalent binding in presence of NADPH and GSH in human liver microsomes at 10 uM after 1 hr; assay type: ADME, Microsome; procedure, shortened: as §4
[42] = test system: Liver microsomes; assay: Metabolic stability assessed as covalent binding in presence of NADPH in rat liver microsomes at 10 uM after 1 hr; assay type: ADME, Microsome; procedure, shortened: as §4
[43] = biological target: Tyrosine-protein kinase Lck (Homo sapiens, UniProt P06239); assay: Inhibition of Lck
[44] = test system: HUVEC; assay: Inhibition of bFGF-induced proliferation of HUVEC; assay type: functional, cell-based; conditions: Homo sapiens
Procedure, shortened: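 HUVEC seeded at 3000/well in DMEM with 10% FBS, 22 h; 2 h preincubation with serial compound dilutions, then 50 ng/mL VEGF or 20 ng/mL bFGF for 72 h at 37 °C. Freeze–thaw, CyQuant DNA dye read-out; IC50 by four-parameter logistic fit, averaged over ≥2 experiments.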

[45] = biological target: Tyrosine-protein kinase ABL1 (Homo sapiens, UniProt P00519)

Chain of Aurora kinase B (Q96GD4 whole entry): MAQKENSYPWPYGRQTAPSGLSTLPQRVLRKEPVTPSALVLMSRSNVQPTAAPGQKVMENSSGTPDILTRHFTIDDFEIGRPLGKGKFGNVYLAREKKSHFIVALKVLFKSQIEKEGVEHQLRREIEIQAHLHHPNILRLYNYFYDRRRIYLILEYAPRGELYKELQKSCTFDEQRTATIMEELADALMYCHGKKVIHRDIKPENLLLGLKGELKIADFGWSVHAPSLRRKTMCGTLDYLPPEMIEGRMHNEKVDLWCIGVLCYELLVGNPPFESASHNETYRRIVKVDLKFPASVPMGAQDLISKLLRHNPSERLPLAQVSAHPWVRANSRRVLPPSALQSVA
Chain of Angiopoietin-1 receptor (Q02763 whole entry): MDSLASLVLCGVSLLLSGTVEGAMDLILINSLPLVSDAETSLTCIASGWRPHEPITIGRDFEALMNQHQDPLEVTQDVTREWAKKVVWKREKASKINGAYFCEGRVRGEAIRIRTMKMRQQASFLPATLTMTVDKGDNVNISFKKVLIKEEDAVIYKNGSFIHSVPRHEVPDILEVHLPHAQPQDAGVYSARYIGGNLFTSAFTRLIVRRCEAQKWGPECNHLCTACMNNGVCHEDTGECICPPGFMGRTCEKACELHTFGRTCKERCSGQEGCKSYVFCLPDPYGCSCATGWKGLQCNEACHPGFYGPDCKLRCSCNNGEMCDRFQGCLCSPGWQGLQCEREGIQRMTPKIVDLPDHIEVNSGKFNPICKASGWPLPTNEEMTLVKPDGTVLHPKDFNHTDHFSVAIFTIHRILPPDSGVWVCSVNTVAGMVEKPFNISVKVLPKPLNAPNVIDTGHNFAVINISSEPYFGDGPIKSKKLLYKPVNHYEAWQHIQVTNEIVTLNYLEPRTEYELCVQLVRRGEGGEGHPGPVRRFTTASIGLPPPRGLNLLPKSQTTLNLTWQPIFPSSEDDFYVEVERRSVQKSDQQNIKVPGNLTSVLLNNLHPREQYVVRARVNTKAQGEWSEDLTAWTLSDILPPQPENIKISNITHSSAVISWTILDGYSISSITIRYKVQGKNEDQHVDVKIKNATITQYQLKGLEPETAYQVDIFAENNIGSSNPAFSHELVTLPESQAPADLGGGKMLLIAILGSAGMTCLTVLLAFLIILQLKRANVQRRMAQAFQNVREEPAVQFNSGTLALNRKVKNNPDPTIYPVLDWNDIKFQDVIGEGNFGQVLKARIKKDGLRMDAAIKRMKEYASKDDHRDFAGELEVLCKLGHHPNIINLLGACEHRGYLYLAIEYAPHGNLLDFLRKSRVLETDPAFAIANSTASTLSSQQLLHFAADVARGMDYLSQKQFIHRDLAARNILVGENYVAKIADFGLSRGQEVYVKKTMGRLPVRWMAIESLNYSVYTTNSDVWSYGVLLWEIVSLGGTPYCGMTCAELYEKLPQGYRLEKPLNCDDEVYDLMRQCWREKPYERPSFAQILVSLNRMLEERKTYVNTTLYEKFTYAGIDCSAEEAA
Chain of Hepatocyte growth factor receptor (P08581 whole entry): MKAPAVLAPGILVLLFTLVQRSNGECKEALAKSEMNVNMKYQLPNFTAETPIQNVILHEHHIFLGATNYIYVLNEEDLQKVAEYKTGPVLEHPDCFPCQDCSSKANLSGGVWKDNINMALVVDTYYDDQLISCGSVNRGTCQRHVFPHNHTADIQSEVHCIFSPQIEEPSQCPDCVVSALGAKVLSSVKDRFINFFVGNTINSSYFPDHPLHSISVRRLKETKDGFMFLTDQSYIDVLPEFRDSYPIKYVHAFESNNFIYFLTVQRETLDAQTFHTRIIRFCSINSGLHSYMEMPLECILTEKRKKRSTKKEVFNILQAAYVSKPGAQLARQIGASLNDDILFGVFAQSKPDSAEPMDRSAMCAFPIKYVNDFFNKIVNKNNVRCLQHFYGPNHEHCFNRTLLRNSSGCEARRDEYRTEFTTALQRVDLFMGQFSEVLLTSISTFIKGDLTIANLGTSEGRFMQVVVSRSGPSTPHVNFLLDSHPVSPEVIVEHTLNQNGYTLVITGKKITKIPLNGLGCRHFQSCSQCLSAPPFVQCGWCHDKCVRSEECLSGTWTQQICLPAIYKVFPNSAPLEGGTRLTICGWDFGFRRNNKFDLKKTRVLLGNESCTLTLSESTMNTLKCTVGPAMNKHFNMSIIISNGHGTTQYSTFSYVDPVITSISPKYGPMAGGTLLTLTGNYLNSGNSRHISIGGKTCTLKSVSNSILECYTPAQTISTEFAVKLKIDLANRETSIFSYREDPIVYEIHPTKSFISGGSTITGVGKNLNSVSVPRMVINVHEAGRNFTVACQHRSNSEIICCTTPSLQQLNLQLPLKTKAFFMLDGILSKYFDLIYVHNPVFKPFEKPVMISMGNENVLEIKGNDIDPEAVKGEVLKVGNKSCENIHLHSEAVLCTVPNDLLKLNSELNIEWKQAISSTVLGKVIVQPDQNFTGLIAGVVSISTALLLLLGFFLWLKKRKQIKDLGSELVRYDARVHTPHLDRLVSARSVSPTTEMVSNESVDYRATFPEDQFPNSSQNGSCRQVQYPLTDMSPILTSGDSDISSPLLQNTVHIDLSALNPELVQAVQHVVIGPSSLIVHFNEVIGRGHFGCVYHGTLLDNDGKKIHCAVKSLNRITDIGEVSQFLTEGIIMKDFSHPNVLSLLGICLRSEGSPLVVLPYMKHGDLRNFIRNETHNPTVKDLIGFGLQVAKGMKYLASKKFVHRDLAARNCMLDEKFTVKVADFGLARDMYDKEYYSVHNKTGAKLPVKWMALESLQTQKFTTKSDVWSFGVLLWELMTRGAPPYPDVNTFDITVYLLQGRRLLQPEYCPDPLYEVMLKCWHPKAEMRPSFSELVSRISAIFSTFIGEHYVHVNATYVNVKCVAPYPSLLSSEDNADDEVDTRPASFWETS
Chain of Macrophage colony-stimulating factor 1 receptor (Homo sapiens) (P07333 whole entry): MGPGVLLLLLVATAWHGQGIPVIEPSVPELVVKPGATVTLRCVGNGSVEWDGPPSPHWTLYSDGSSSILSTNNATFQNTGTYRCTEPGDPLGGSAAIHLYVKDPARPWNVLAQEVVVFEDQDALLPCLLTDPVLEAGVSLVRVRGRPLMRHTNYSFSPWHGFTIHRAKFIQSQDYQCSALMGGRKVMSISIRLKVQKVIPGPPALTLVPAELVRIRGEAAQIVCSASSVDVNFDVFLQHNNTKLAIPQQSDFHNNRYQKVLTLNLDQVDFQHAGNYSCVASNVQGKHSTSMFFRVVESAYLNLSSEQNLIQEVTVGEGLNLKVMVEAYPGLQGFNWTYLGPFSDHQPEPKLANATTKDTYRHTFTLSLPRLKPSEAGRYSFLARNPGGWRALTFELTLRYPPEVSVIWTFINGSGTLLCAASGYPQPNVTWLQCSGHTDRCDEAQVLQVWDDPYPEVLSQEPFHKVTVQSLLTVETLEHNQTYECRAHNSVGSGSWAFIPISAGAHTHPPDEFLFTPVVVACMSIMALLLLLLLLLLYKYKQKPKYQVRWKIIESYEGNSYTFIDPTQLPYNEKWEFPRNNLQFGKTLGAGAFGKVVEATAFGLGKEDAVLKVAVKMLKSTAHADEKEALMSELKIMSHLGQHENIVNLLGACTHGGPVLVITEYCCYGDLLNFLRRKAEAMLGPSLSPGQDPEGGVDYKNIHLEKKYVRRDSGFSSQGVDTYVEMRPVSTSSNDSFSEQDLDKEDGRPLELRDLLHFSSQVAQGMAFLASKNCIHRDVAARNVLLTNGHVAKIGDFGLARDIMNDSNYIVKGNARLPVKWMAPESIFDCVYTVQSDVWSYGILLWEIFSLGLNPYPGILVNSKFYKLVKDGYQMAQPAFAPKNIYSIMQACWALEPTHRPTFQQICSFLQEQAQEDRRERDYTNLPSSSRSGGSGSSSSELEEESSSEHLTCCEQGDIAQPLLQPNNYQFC
Chain of Tyrosine-protein kinase Fgr (P09769 whole entry): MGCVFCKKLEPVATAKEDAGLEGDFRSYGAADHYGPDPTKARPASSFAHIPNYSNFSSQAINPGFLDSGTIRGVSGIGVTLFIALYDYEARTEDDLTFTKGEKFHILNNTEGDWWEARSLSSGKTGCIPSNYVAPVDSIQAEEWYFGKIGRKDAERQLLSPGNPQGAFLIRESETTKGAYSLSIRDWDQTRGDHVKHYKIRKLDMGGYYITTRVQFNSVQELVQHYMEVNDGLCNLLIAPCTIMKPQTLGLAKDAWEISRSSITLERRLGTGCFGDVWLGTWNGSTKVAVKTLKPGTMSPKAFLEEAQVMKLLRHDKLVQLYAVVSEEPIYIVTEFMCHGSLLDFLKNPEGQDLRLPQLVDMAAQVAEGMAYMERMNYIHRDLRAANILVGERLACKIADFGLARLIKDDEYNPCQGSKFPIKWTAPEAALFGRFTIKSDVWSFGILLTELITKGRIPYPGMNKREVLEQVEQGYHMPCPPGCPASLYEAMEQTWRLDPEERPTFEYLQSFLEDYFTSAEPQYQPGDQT
Chain of Tyrosine-protein kinase Lck (P06239 whole entry): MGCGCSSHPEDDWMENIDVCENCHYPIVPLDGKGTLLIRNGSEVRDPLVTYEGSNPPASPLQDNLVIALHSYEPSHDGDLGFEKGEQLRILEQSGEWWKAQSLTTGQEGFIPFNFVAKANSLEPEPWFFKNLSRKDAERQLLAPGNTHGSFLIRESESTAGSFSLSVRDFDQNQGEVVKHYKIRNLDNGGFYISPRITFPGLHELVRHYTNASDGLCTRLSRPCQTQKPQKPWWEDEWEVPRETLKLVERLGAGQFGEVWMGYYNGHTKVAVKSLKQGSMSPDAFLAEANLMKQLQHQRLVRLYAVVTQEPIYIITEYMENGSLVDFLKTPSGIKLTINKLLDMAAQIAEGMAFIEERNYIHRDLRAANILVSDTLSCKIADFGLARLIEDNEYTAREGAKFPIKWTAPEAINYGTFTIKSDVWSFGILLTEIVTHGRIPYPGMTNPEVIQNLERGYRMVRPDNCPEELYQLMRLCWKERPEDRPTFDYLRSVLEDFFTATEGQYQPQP

COCCNC(=O)c1cccc2cc(Oc3ccnc4cc(OC)c(C(N)=O)cc34)ccc12
Selectivity ratio [1]: >100 | microsomal CLint at 1 µM [2]: 95 µL/min/mg | microsomal CLint at 1 µM [3]: 4 µL/min/mg | clearance [4]: 50.8 mL/min/kg | Vd [5]: 0.751 L/kg | half-life [6]: 0.31 h | AUC(0-inf) [7]: 164 ng·h/mL | Cmax [8]: 61 ng/mL | Tmax [9]: 0.3 h | bioavailability [10]: 12% | IC50 [11]: 8300 nM | IC50 [12]: 6700 nM | IC50 [13]: 8300 nM | IC50 [14]: 233 nM | IC50 [15]: 0.8 nM | IC50 [16]: 22 nM

COc1cc2nccc(Oc3ccc4c(C(=O)NC5CC5)cccc4c3)c2cc1OC
Selectivity ratio [1]: >100 | microsomal CLint at 1 µM [2]: 21 µL/min/mg | microsomal CLint at 1 µM [3]: 31 µL/min/mg | clearance [17]: 2.18 mL/min/kg | Stability [18]: 1.5 pmol/mg/h | Stability [19]: 153 pmol/mg/h | Vd [20]: 1.04 L/kg | half-life [21]: 8.4 h | AUC(0-inf) [22]: 50200 ng·h/mL | Cmax [23]: 6150 ng/mL | Tmax [24]: 2.5 h | bioavailability [25]: 66% | solubility [26]: > 200 µg/mL | Activity [27]: Active | Activity [28]: Active | Activity [29]: Active | Activity [30]: Active | Activity [31]: Active | Activity [32]: inactive | IC50 [33]: 396 nM | IC50 [34]: 27 nM | Cp [35]: 1 µM | ED50 [36]: 0.01 mg/kg | AUC [37]: 0.32 µM·h | Cmax [38]: 20 nM | Stability [39]: 357 pmol/mg/h | Stability [40]: 1.5 pmol/mg/h | Stability [41]: 153 pmol/mg/h | Stability [42]: 60 pmol/mg/h | IC50 [11]: 25000 nM | IC50 [12]: 20000 nM | IC50 [43]: 330 nM | IC50 [13]: 2000 nM | IC50 [14]: 118 nM | IC50 [15]: 0.91 nM | IC50 [44]: 170 nM | IC50 [45]: 466 nM
